TAAR1 antag: antagonists of human TAAR1 | AID 624466 | inhibition, % at 3 µM | actives 1.5% (n = 360,000) | CHO RD-HGA16 TAAR1, Fluo-8 calcium fluorescence, antagonist | Q96RJ0;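 active = inhibition above a per-plate cutoff, the mean inhibition of test compounds on that plate plus 3 SD, cut at about 49% in these data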;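 also: 0% = DMSO plus EC80 beta-PEA response and 100% = DMSO alone without agonist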
Target sequence (Q96RJ0 whole entry, looked up): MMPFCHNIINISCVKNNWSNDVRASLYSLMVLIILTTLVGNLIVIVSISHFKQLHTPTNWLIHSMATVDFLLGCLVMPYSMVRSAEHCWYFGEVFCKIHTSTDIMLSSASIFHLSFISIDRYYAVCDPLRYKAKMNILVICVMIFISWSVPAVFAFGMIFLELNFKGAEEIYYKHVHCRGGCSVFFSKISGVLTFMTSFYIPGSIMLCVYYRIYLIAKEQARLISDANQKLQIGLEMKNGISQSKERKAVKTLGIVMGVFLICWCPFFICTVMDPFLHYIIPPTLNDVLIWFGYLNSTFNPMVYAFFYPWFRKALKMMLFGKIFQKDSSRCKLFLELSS
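Material: CHO RD-HGA16 cells bearing hTAAR1; compound dosing: one-point dosing, 3 µM nominal final; schedule: dye loading 75 min at 37 °C, then 30 min room temperature; measured by: calcium fluorescence with Fluo-8; control set: vehicle and agonist controls; replication: n of 1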
OXTR agonist: activates the human oxytocin receptor; P30559; CHO-OTR cells, Fluo-8 calcium fluorescence; normalized: DMSO 0%, oxytocin 100%; activation, % at 3 µM; actives 0.32% (n = 320,000); AID 2435;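 active = activation above the mean of all tested compounds plus 3 SD, cutoff set per screening run, cut at about 20% in these data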;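 also: peak over basal fluorescence ratio from a 100 s FLIPR kinetic read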
OXTR potentiator: potentiates the human oxytocin receptor response | actives 0.061% (n = 320,000) | P30559 | AID 2445 | activation, % at 3 µM | CHO-OTR cells, Fluo-8 calcium fluorescence, potentiator mode; 0% = oxytocin EC15, 100% = EC100;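 active = activation above that plate's cutoff, the mean activation of tested compounds plus 3 SD, cut at about 6.6% in these data, passing the limit was not always enough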;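 also: 100% uses oxytocin at 75 nM as the full agonist control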
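Measured by – Fluo-8 calcium dye fluorescence · Test system – human OTR in CHO cells · Dosing – one concentration, 3.0 µM compound · Controls – EC15 oxytocin alone as 0%, 75 nM oxytocin as 100% · Evaluation – normalized max/min fluorescence ratio, % activation · Timing – 6 min pre-incubation, 100 s read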
TAAR1 ag: human TAAR1 agonism; Q96RJ0; CHO RD-HGA16 TAAR1, Fluo-8 calcium fluorescence; vehicle wells 0%, saturating PEA agonist 100%; activation, % at 3 µM; actives 0.99% (n = 360,000); AID 624467;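 active = activation above the mean activation of all test compounds in the run plus 3 SD, cut at about 38% in these data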
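System: CHO-derived RD-HGA16 cells with stable Gα16 and human TAAR1 / Times: 17-24 h plating, Fluo-8 75 min 37 °C, 30 min RT / Technique: calcium-sensitive Fluo-8 signal, excitation 470-495, emission 515-575 nm / Measure: % activation relative to PEA EC100 response / Benchmarks: DMSO and PEA EC100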
V1aR counter: V1a receptor agonism, counter-screen for OXTR agonists | P37288 | CHO-V1R cells, Fluo-8 calcium fluorescence, agonist mode; 0% DMSO, 100% 3 nM vasopressin | activation, % at 3 µM | actives 0.25% (n = 320,000) | AID 2797;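 active = activation above the mean activation of all tested compounds plus 3 SD, per screening run, cut at about 20% in these data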;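 also: signal is peak over basal fluorescence ratio across a 100 second FLIPR read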
* = called active by the depositor; x = not tested or not shown. A selection: hits, their analogues and other compounds. The true share with any hit is near 2.3%.

SMILES	TAAR1 antag	OXTR agonist	OXTR potentiator	TAAR1 ag	V1aR counter
CC(Oc1ccccc1Cl)C(=O)Nc1ccc(S(=O)(=O)N2CCOCC2)cc1 (stereo not drawn)	3	x	x	7	x
CCOc1ccc(NS(=O)(=O)c2ccc3[nH]c(=O)[nH]c3c2)cc1	-14	0	-10	7	0
CCN(CC)C(=O)Oc1cc2c(-c3cc4cccc(OC)c4o3)cc(=O)oc2cc1C	8	-1	-8	0	0
Cn1c(CSCc2ccccc2)nnc1SCC(=O)Nc1nccs1	11	10	-8	8	7
COc1ccc2c(c1)CCc1c(C(=O)Nc3ccc(OC)c(OC)c3)noc1-2	51*	7	-10	10	6
COC(=O)Nc1ccc2ccc3c(NC(=O)OC)ccc4ccc1c2c43	-1	x	x	1	x
C[C@@H]1CN([C@@H](C)CO)C(=O)c2cc(NS(=O)(=O)c3ccc(F)cc3)ccc2O[C@@H](C)CCCCO[C@H]1CN(C)C(=O)NC1CCCCC1	-9	x	x	2	x
CN1C(=O)/C(=C/c2cccc(Cl)c2)Sc2ccc(C(=O)NCc3cccnc3)cc21	51*	3	-6	10	2
CCCOc1ccc(Cl)cc1/C=C1/C(=O)ON=C1C	-18	2	-11	1	1
COc1ccc(CCn2c(C)cc(C(=O)COC(=O)c3cnc(C)cn3)c2C)cc1	6	0	-4	7	-1
CCOc1cc(/C=C2\NC(=S)N(c3c(C)n(C)n(-c4ccccc4)c3=O)C2=O)ccc1O	-18	1	-7	6	2
O=C(Cc1ccc([N+](=O)[O-])cc1)Nc1ccc2c(c1)CCC2	-12	1	-7	3	0
Cc1ccccc1S(=O)(=O)Cc1ccc(C(=O)NCCCN2CCCC(C)C2)o1 (stereo not drawn)	7	0	-7	2	0
O=C(COC(=O)/C=C/c1ccc(Cl)cc1)Nc1ccc2c(c1)OCCO2	54*	0	-6	42*	0
Cc1cccn2c(CNCCc3ccco3)c(C(=O)N3CCOCC3)nc12	18	x	x	43*	x
O=C1c2c(O)cccc2Cc2cccc(O)c21	104*	-1	5	-2	-1
CC1=NN(C(N)=S)C(=O)C1N=Nc1c(Br)cc(Br)cc1Br (stereo not drawn)	41	7	-17	39*	5
N=c1oc2c3c4c(cc2cc1C(=O)Nc1ccccc1)CCCN4CCC3	x	112*	-21	x	60*
CNc1ccccc1C(=O)OCC(=O)Nc1ccc2c(c1)OCO2	-5	-1	-6	3	-1
CCc1ccc(-n2cccc2/C=C2/C(=N)N3C(=NC2=O)SN=C3S(C)(=O)=O)cc1	57*	0	-9	1	0
COc1ccccc1NC(=O)Nc1nc(CC(=O)Nc2ccc(OC)c(OC)c2)cs1	49*	0	-7	13	0
COc1ccccc1C1=CC(=O)C[C@H](c2ccc(Cl)cc2)C1	50*	0	-7	15	1
Cc1ccc(-c2csc(N3CCN(CCCn4c(C(F)(F)F)nc5ccccc54)CC3)n2)cc1	33	-2	-13	-1	-1
O=S1(=O)N[C@@H](Cc2ccccc2)COc2cc(NCCCN3CCOCC3)ccc21	-14	x	x	5	x
Cc1c(CN2CCC(n3nccc3NC(=O)C3CCOC3)CC2)[nH]c2ccccc12 (stereo not drawn)	-14	x	x	3	x
SMILES	TAAR1 antag	OXTR agonist	OXTR potentiator	TAAR1 ag	V1aR counter
Cc1nc2ccc(S(=O)(=O)Nc3cc(-c4nc5cccnc5s4)ccc3C)cc2s1	43	-1	-4	3	-1
NC(=O)c1ccsc1NC(=O)COC(=O)Cc1cccc2ccccc12	73*	11	-31	34	9
CN(Cc1ccccc1)C(=O)c1ccc(Nc2nc(C(N)Cc3ccccc3)cs2)nc1 (stereo not drawn)	45	x	x	45*	x
CCOC(=O)[C@H]1[C@H]2COc3ccc(Cl)cc3[C@@H]2N2C(=O)c3ccc(Cl)cc3NC(=O)[C@@]12C	28	6	-1	8	-1
COc1ccc(N(C)S(=O)(=O)c2cccc(C(=O)Nc3nc(C)cs3)c2)cc1	37	2	-8	14	5
CC1=NOC(=O)/C1=C\c1ccc(-c2ccc(Br)cc2)o1	67*	x	x	35	x
Cc1cccc(C(=O)Nc2ccc(C(=O)/C=C/c3ccncc3)cc2)c1	60*	2	-4	18	3
COc1ccc(-c2cc(C(=O)N3CCN(c4ccccc4F)CC3)c3ccccc3n2)c(OC)c1	33	0	1	7	1
